Test results from ChEMBL document CHEMBL4321859, “Unforeseen Possibilities To Investigate the Regulation of Polyamine Metabolism Revealed by Novel C-Methylated Spermine Derivatives” (J Med Chem, 2019).
Calls of active or inactive are those of the source. The rule behind the calls is not given here.

What was measured:
[1] = test system: DU-145; assay: Reversal of alpha-difluoromethylornithine-induced growth arrest in human DU145 cells at 100 uM after 3 days; format: functional, cell-based
Method in brief: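 DU145 cells cultured 3 days with 100 μM analogue, with or without 5 mM DFMO, all supplemented with 1 mM aminoguanidine. Growth assessed by electronic cell counting. Means ± SD, n = 3.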

[2] = biological target: T1, Ornithine decarboxylase (Homo sapiens) (UniProt P11926); assay: Inhibition of ODC in human DU145 cells at 100 uM after 6 hrs; format: cell-based
T1 sequence (whole entry): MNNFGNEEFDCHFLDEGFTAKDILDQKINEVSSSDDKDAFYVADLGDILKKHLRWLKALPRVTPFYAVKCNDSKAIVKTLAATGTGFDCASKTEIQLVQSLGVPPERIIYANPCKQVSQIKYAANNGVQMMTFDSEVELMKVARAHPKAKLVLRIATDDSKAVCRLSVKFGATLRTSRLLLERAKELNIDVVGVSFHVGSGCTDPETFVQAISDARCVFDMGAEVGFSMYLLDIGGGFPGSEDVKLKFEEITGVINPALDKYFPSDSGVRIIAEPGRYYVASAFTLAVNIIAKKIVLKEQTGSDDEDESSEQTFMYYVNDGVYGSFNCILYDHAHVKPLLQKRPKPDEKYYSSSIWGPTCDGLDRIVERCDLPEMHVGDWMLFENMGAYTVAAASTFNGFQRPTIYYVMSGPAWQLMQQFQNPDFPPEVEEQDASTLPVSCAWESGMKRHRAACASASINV

[3] = biological target: Diamine acetyltransferase 1 (Mus musculus) (UniProt P48026); assay: Inhibition of recombinant mouse SSAT using spm as substrate at 500 uM relative to control
Method in brief: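 Mouse recombinant SSAT acetylation with spermine fixed at 50 μM as substrate, analogue present at 500 μM. Activity expressed relative to reaction without analogue.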

[4] = biological target: Diamine acetyltransferase 1 (Homo sapiens) (UniProt P21673); assay: Induction of changes in SSAT activity in human DU145 cells at 100 uM after 6 hrs; format: cell-based
[5] = biological target: T2, Amine oxidase [copper-containing] 3 (Bos taurus) (UniProt Q9TTK6); assay: Inhibition of bovine plasma SSAO at 50 uM using spermine as substrate relative to control
T2 sequence (whole entry): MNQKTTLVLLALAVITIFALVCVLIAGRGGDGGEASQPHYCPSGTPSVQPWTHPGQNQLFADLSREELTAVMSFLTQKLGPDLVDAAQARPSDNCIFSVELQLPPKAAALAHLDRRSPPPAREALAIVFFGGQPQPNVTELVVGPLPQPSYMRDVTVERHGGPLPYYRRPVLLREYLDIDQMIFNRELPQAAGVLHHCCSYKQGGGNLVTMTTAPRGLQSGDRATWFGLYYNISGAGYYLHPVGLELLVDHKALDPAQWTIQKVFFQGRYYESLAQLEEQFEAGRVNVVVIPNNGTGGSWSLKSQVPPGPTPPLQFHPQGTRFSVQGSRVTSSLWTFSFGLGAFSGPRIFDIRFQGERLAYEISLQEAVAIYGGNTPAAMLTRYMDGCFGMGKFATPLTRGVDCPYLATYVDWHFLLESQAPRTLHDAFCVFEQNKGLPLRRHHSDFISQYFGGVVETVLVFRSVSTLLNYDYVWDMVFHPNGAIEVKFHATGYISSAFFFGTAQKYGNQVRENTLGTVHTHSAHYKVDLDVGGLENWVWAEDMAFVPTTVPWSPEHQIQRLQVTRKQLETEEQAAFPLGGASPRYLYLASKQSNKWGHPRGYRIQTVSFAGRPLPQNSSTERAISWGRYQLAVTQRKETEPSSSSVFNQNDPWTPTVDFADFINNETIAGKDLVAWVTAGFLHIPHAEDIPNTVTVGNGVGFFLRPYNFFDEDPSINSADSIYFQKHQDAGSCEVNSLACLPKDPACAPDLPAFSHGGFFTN
Method in brief: (§1)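 Competition with natural substrate at fixed 50 μM: spermine for purified bovine plasma SSAO and human recombinant SMOX, N1-acetylspermidine for human recombinant APAO. Analogue tested at 50 μM, with activity expressed relative to reaction without analogue.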

[6] = biological target: Ornithine decarboxylase antizyme 1 (Homo sapiens) (UniProt P54368); assay: Induction of OAZ1 in human DU145 cells assessed as reduction in intracellular ODC activity at 10 uM after 6 hrs relative to control; parameters: scale not given: the % may be the effect or the level left
[7] = biological target: Diamine acetyltransferase 1 (Homo sapiens) (UniProt P21673); assay: Induction of changes in SSAT activity in human DU145 cells at 100 uM after 3 days; format: cell-based
[8] = biological target: T3, S-adenosylmethionine decarboxylase proenzyme (Homo sapiens) (UniProt P17707); assay: Inhibition of AdoMetDC in human DU145 cells at 100 uM after 6 hrs; format: cell-based
T3 sequence (whole entry): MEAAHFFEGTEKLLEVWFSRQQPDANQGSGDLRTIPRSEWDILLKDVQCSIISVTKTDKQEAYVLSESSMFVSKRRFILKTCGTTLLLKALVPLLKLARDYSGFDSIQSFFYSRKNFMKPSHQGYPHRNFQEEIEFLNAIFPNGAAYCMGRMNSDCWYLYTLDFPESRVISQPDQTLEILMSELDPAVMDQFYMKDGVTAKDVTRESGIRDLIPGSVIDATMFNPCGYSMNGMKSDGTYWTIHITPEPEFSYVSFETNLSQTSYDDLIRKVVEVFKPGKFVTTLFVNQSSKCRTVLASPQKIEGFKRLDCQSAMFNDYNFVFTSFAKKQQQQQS

[9] = biological target: T1, Ornithine decarboxylase (Homo sapiens); assay: Inhibition of ODC in human DU145 cells at 100 uM after 3 days; format: cell-based
[10] = biological target: T3, S-adenosylmethionine decarboxylase proenzyme (Homo sapiens); assay: Inhibition of AdoMetDC in human DU145 cells at 100 uM after 3 days; format: cell-based
[11] = test system: CC(CCN)NCCCCNC(C)CCN; assay: (§2) Substrate activity at recombinant mouse SSAT assessed as Km at 2000 to 6000 uM; format: ADME
[12] = test system: CC(CN)CNCCCCNCC(C)CN; assay: as §2; format: ADME
[13] = biological target: Spermine oxidase (Homo sapiens) (UniProt Q9NWM0); assay: Inhibition of recombinant human SMOX at 500 uM using spermine as substrate relative to control
Method in brief: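 Human recombinant SMOX reaction with spermine fixed at 50 μM as substrate, analogue added at 500 μM. Activity expressed relative to reaction without analogue.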

[14] = biological target: Ornithine decarboxylase antizyme 1 (Homo sapiens) (UniProt P54368); assay: Induction of OAZ1 in human DU145 cells assessed as reduction in intracellular ODC activity at 100 uM after 6 hrs relative to control; parameters: scale not given: the % may be the effect or the level left
[15] = biological target: Spermine oxidase (Homo sapiens) (UniProt Q9NWM0); assay: Inhibition of recombinant human SMOX at 50 uM using spermine as substrate relative to control; method in brief: as §1

Diamine acetyltransferase 1 (Homo sapiens), sequence (P21673 whole entry): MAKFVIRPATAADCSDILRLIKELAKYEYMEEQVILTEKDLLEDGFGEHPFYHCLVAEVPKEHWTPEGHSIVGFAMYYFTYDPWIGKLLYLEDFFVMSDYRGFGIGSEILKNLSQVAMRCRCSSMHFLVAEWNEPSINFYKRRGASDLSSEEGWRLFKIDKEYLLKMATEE
Diamine acetyltransferase 1 (Mus musculus), sequence (chain, as listed by the source): as the sequence (P21673 whole entry) above, with V5K, A12S, E32D, L42Q, R119K, T169A counted along it
Ornithine decarboxylase antizyme 1 (Homo sapiens), sequence (P54368 whole entry): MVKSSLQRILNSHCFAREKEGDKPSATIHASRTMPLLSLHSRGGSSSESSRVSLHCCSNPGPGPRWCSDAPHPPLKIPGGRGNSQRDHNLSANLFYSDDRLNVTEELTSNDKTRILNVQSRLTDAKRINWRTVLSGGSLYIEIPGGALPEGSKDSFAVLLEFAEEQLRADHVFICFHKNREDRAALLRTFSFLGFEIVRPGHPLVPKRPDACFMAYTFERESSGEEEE
Diamine acetyltransferase 1 (Mus musculus) (UniProt P48026), sequence (P48026 whole entry): as the sequence (P21673 whole entry) above, with V5K, A12S, E32D, L42Q, R119K, T169A counted along it
Spermine oxidase (Homo sapiens), sequence (Q9NWM0 whole entry): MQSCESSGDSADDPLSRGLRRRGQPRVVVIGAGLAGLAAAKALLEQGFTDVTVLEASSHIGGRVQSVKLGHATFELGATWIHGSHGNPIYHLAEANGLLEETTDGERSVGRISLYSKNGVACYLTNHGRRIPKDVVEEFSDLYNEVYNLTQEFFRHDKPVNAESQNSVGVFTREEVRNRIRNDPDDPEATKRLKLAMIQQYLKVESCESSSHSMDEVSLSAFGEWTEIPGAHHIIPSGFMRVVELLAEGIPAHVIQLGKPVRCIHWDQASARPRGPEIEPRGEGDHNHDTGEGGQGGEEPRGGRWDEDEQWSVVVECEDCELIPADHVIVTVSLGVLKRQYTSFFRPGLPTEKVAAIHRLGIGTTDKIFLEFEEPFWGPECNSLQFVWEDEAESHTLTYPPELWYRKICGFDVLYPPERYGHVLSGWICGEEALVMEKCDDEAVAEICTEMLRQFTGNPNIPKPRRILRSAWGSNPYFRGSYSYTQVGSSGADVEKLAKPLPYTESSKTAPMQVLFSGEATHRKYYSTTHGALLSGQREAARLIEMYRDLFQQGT

Row | Molecule | inhibition [2] | inhibition [3] [%] | Activity [4] | inhibition [5] | Activity [6] [%] | Activity [7] | inhibition [8] | inhibition [9] | inhibition [10] | inhibition [13] [%] | Activity [14] [%] | inhibition [15] [%] | Activity [1] | Km [11] [µM] | Vmax [11] [µmol/min/mg] | Km [12] [µM] | Vmax [12] [µmol/min/mg]
1 | CC(N)CCNCCCCNCCC(C)N (centres undefined) | Active | 80 | inactive | inactive | 80 | Active | Active | Active | Active |  |  |  | Active |  |  |  | 
2 | Diamine acetyltransferase 1 (Mus musculus) |  |  |  |  |  |  |  |  |  |  |  |  |  | 60 | 0.136 | 52 | 0.895

Continued, in another order:

Row | inhibition [2] | inhibition [3] [%] | Activity [4] | inhibition [5] | Activity [6] [%] | Activity [7] | inhibition [8] | inhibition [9] | inhibition [10] | inhibition [13] [%] | Activity [14] [%] | inhibition [15] [%] | Molecule | Activity [1] | Km [11] [µM] | Vmax [11] [µmol/min/mg] | Km [12] [µM] | Vmax [12] [µmol/min/mg]
3 | Active |  | inactive | 80% | 80 | Active | Active | Active | Active | 70 |  |  | CC(CN)CNCCCCNCC(C)CN (centres undefined) | Active |  |  |  | 
4 | Active |  |  |  | 80 |  |  | Active |  |  |  |  | NCCCNCCCCNCCCN |  |  |  |  | 
5 | inactive | 75 | inactive | inactive | 5 | inactive | Active | inactive | Active |  | 55 | 70 | CC(CCN)NCCCCNC(C)CCN (centres undefined) | Active |  |  |  | 
